Results reported in ChEMBL document CHEMBL1135711, “Evaluation of the Dmt-Tic pharmacophore: conversion of a potent delta-opioid receptor antagonist into a potent delta agonist and ligands with mixed properties” (J Med Chem, 2002).
Square brackets hold non-standard residues; d marks the D form. Peptide text beside a SMILES is read from it. * marks the point of attachment. ξ: configuration not given here. Dmt = Cc1cc(O)cc(C)c1C[C@H](N)C(=O)O; Tic = O=C(O)[C@@H]1Cc2ccccc2CN1; ξTic = O=C(O)C1Cc2ccccc2CN1; NHBn = c1ccc(CN*)cc1; NHPh = c1ccc(N*)cc1

Key:
[1] = target: Delta-type opioid receptor (Rattus norvegicus, UniProt P33533); experiment: Binding affinity at Opioid receptor delta 1 using rat brain receptor (P2 synaptosome) assay; type: tissue-based
Method in brief: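 Competition binding at equilibrium on rat brain P2 synaptosomes with [3H]DPDPE for δ sites, in 50 mM HEPES pH 7.5 with MgCl2, protease inhibitors and glycerol. Incubation 120 min at 23-24 °C, then GF/C filtration and ice-cold Tris/BSA washes. Nonspecific binding defined by 2 µM DPDPE. 5-8 graded doses over 2-3 log units.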

Mu-type opioid receptor [2] = target: T1, Mu-type opioid receptor (Cavia porcellus, UniProt P97266); experiment: Negative logarithm of the molar concentration of an agonist to produce 50% of the maximum effect in guinea pig ileum (mu receptor) determined by Salvadori et al.; type: functional, tissue-based
Mu-type opioid receptor [3] = target: Mu-type opioid receptor (Rattus norvegicus, UniProt P33535); experiment: Binding affinity for rat brain P2 synaptosome Opioid receptor mu 1; type: tissue-based
Method in brief: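 Equilibrium competition binding on rat brain P2 synaptosomes with [3H]DAGO for µ sites, in 50 mM HEPES pH 7.5 with MgCl2, protease inhibitors and glycerol. 120 min at 23-24 °C, GF/C filtration, ice-cold Tris/BSA washes. Nonspecific binding defined by 2 µM DAGO. 5-8 graded doses over 2-3 log units.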

[4] = target: T2, Delta-type opioid receptor (Mus musculus, UniProt P32300); experiment: Negative logarithm of the molar concentration required to double the agonist concentration to achieve the original response in mouse vas deferens (MVD); type: functional, tissue-based; conditions: read-out: pA2 (converted)
Mu-type opioid receptor [5] = target: T1, Mu-type opioid receptor; experiment: Negative logarithm of the molar concentration of an agonist to produce 50% of the maximum effect in guinea pig ileum (mu receptor) determined; type: functional, tissue-based
Mus musculus [6] = species on record: Mus musculus; experiment: Delta or Mu antagonist activity tested in mouse vas deferens (MVD) along with, naloxone; conditions: read-out: pA2 (converted)
Mus musculus [7] = species on record: Mus musculus; experiment: Delta or Mu antagonist activity tested in mouse vas deferens (MVD) along with N,N-dimethyl-Dmt-Tic-OH; conditions: read-out: pA2 (converted)
[8] = target: Delta-type opioid receptor (Mus musculus) (UniProt P32300); experiment: Molar concentration required to double the agonist concentration to achieve the original response in mouse vas deferens (MVD); type: functional, tissue-based
Mu-type opioid receptor [9] = target: Mu-type opioid receptor (Mus musculus, UniProt P42866); experiment: Opioid receptor delta 1 or Opioid receptor mu 1 antagonist activity tested in mouse vas deferens (MVD) along with N,N-dimethyl-Dmt-Tic-OH; type: functional, tissue-based; conditions: read-out: pA2 (converted)
[10] = target: T2, Delta-type opioid receptor; experiment: Opioid receptor delta 1 or Opioid receptor mu 1 antagonist activity tested in mouse vas deferens (MVD) along with, naloxone; type: functional, tissue-based; conditions: read-out: pA2 (converted)

Chain of Delta-type opioid receptor (Mus musculus) (P32300 whole entry): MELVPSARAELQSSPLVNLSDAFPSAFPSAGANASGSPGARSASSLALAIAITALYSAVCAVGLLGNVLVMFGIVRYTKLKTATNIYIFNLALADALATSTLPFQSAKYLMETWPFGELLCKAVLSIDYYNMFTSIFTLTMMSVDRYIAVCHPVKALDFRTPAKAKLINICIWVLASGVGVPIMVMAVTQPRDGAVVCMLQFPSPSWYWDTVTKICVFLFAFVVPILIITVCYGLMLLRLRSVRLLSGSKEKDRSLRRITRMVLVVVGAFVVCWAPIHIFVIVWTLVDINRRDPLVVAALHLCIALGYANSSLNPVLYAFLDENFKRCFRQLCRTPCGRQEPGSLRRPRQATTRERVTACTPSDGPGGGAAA
T2 sequence (P32300 whole entry): as above
T1 sequence (P97266 whole entry): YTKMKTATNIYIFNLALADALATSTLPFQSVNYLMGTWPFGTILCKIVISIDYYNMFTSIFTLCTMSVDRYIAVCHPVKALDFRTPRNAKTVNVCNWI
Chain of Mu-type opioid receptor (Rattus norvegicus, UniProt P33535) (P33535 whole entry): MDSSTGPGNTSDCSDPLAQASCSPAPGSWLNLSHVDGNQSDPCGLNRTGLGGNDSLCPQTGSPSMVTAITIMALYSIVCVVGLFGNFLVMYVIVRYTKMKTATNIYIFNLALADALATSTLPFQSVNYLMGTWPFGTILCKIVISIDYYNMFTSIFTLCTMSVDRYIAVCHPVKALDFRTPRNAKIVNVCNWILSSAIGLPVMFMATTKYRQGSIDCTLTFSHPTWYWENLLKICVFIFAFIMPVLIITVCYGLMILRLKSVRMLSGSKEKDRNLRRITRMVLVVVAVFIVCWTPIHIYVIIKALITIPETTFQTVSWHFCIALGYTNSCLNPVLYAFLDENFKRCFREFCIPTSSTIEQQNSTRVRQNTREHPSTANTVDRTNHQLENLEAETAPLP
Chain of Delta-type opioid receptor (Rattus norvegicus, UniProt P33533) (P33533 whole entry): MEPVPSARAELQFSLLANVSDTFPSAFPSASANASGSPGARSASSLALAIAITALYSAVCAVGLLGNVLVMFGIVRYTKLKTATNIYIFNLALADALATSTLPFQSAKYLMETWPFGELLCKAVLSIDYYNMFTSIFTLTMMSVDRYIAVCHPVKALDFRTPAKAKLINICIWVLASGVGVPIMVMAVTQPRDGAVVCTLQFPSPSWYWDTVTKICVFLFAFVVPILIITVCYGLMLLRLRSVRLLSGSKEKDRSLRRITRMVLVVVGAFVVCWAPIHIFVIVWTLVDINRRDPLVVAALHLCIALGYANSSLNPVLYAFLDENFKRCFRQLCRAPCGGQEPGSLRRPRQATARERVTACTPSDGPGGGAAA
Chain of Mu-type opioid receptor (Mus musculus, UniProt P42866) (P42866 whole entry): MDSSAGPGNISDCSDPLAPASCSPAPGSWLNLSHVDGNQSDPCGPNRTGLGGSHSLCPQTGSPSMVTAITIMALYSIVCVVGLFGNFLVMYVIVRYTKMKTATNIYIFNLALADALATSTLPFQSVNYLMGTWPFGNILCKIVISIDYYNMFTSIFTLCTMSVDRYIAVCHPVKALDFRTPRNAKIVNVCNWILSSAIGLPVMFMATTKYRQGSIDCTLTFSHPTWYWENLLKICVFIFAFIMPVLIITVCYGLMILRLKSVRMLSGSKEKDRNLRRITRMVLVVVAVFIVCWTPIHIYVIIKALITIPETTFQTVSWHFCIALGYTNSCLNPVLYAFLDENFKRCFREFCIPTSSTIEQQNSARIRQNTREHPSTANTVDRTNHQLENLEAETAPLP

Cc1cc(O)cc(C)c1C[C@H](N)C(=O)N1Cc2ccccc2C[C@H]1C(=O)NCC(=O)NCc1ccccc1 (H-[Dmt]-[Tic]-Gly-NHBn)
Ki [1]: 0.031 nM | EC50 (Mu-type opioid receptor [2]): 2.69 nM | Ki (Mu-type opioid receptor [3]): 0.16 nM

Cc1cc(O)cc(C)c1C[C@H](N)C(=O)N1Cc2ccccc2C[C@H]1C(=O)NCCc1nc2ccccc2[nH]1
Ki [1]: 0.067 nM | EC50 (Mu-type opioid receptor [2]): 107 nM | Ki (Mu-type opioid receptor [3]): 5.49 nM

Cc1cc(O)cc(C)c1C[C@H](N)C(=O)N1Cc2ccccc2C[C@H]1C(=O)N[C@@H](C)C(N)=O (H-[Dmt]-[Tic]-Ala-NH2)
Kb [4]: 10 nM

C[C@@H](NC(=O)[C@@H](N)Cc1ccc(O)cc1)C(=O)N[C@@H](Cc1ccccc1)C(=O)NCC(=O)N[C@@H](Cc1ccc(O)cc1)C(=O)N1CCC[C@H]1C(=O)N[C@@H](CO)C(N)=O [DERMORPHIN]
EC50 (Mu-type opioid receptor [5]): 0.708 nM

Cc1cc(O)cc(C)c1C[C@H](N)C(=O)N1Cc2ccccc2C[C@H]1c1nc2ccccc2[nH]1
Ki [1]: 0.13 nM | Kb [4]: 12.6 nM | Ki (Mu-type opioid receptor [3]): 7.22 nM

Cc1cc(O)cc(C)c1C[C@H](N)C(=O)N1Cc2ccccc2C[C@H]1C(=O)NCc1nc2ccccc2[nH]1
Kb (Mus musculus [6]): 35.5 nM | Kb (Mus musculus [7]): 0.2 nM

CC(C)[C@H](NC(=O)[C@H](CC(=O)O)NC(=O)[C@H](Cc1ccccc1)NC(=O)[C@@H](C)NC(=O)[C@@H](N)Cc1ccc(O)cc1)C(=O)N[C@H](C(=O)NCC(N)=O)C(C)C [DELTORPHIN C]
Kb (Mus musculus [6]): 31.6 nM

Cc1cc(O)cc(C)c1C[C@H](N)C(=O)N1Cc2ccccc2CC1C(N)=O (stereo partly specified) (H-[Dmt]-[ξTic]-NH2)
Activity [8]: -7.2

Cc1cc(O)cc(C)c1C[C@H](N)C(=O)N1Cc2ccccc2C[C@H]1C(=O)O (H-[Dmt]-[Tic]-OH)
Activity [8]: -8.2

Cc1cc(O)cc(C)c1C[C@H](N)C(=O)N1Cc2ccccc2C[C@H]1C(=O)NCC(=O)Nc1ccccc1 (H-[Dmt]-[Tic]-Gly-NHPh)
Kb (Mu-type opioid receptor [9]): 0.912 nM | Kb [10]: 33.9 nM

Cc1cc(O)cc(C)c1C[C@H](N)C(=O)N1Cc2ccccc2CC1CO (stereo partly specified)
Ki [1]: 0.44 nM | Activity [8]: -7 | Ki (Mu-type opioid receptor [3]): 151 nM
